Hits are enriched below; roughly 5.1% of the tested compounds scored in any of these assays.
NF-kB expr up – raises NF-kB expression in human neuronal cells. 190,000 compounds, 1.6% hits. NF-kB reporter expression; stronger effect = higher value. AID 1239. fold change at 12.5 µM; in the data active = fold change above about 3.3
APP 5'UTR act – activates APP 5'UTR luciferase reporter. SH-SY5Y APP 5'UTR luciferase reporter, luminescence; zero percent = DMSO vehicle wells. activation, % at 2 µM. 190,000 compounds, 1% hits. AID 1276;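 active = activation above a set limit, based on mean plus 3 SD of controls, cut at about 140% in these data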
STAT1 inh – inhibitors of IFN-gamma induced STAT1 signaling. NIH 3T3 STAT1-luciferase reporter, luminescence. inhibition, % at 5.5 µM. 200,000 compounds, 0.35% hits. AID 920;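 active = inhibition above a set limit, the mean inhibition across all tested compounds plus 3 SD, cut at about 34% in these data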;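 note: 0% = IFN-gamma with DMSO and 100% = IFN-gamma with 300 µM nifuroxazide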
STAT1 act – increases IFN-gamma driven STAT1 reporter signal; NIH 3T3 STAT1-luciferase reporter, luminescence; 100% = IFN-gamma alone, no compound; activation (% of control), % at 5.5 µM; 200,000 compounds, 2.6% hits; AID 932;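 active = activation above the screen-wide mean activation plus 3 SD, cut at about 130% in these data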;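 note: raw ratio to IFN-gamma control signal so 100% means no change and 0% no light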
STAT3 inh – inhibitors of IL-6 induced STAT3 signaling. U3A cells, IL-6 STAT3-luciferase reporter, luminescence; host cell line lacks STAT1. inhibition, % at 5.5 µM. 190,000 compounds, 0.89% hits. AID 862;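 active = inhibition above the mean inhibition across all screened compounds plus 3 SD, cut at about 44% in these data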;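 note: 0% = DMSO only wells and 100% = 100 µM nifuroxazide control wells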
STAT3 act – increases IL-6 driven STAT3 reporter signal | U3A cells, IL-6 STAT3-luciferase reporter, luminescence; 100% = signal with IL-6 EC80 alone | activation (% of control), % at 5.6 µM | 190,000 compounds, 0.91% hits;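 active = activation above the screen-wide mean of compound activation plus 3 SD, cut at about 130% in these data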;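 note: 0% = background luminescence of wells with medium and substrate only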
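Assay system – human STAT1-deficient U3A cells with stable STAT3-luciferase reporter · Also added – IL-6 (33 ng/mL) · Schedule – compound 1 h, then IL-6 6 h at 37 °C · Technique – reporter luminescence signal · Evaluation – % activation versus median of IL-6-stimulated wells · Benchmarks – IL-6-only wells as 100% reference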
Active calls of the source: *.

Results for COc1ccc(N(CC(=O)NCCC2=CCCCC2)S(=O)(=O)c2ccccc2)c(OC)c1 ?
NF-kB expr up: 0.88; APP 5'UTR act: 0; STAT1 inh: -2; STAT1 act: 101; STAT3 inh: -2; STAT3 act: 102

What do the screens show for `CC(C)(C)OC(=O)NNC(=O)Nc1ccccc1C(F)(F)F`?
NF-kB expr up: 0.99; APP 5'UTR act: 3; STAT1 inh: 6; STAT1 act: 94; STAT3 inh: 4; STAT3 act: 100

How did Oc1ccc(N=Cc2ccc(OCc3ccccc3)cc2)cc1 do in these assays?
NF-kB expr up: 3.2; APP 5'UTR act: 33; STAT1 inh: -44; STAT1 act: 142*; STAT3 inh: -2; STAT3 act: 103

How did COc1ccc(OC(C)C(=O)N2CCCc3ccccc32)cc1 (stereo not drawn) do in these assays?
NF-kB expr up: 1.1; APP 5'UTR act: 7; STAT1 inh: 3; STAT1 act: 96; STAT3 inh: -20; STAT3 act: 125

Results for CC1CCc2nc(NC(=O)c3ccco3)sc2C1 (stereo not drawn) ?
NF-kB expr up: 1.8; APP 5'UTR act: 39; STAT1 inh: 43*; STAT1 act: 61; STAT3 inh: 97*; STAT3 act: 22

How did Cc1ccc(S(=O)(=O)N/N=c2\oc3ccccc3cc2C(=O)Nc2cccc(C)c2)cc1 do in these assays?
NF-kB expr up: 2; APP 5'UTR act: 46; STAT1 inh: -7; STAT1 act: 107; STAT3 inh: 14; STAT3 act: 90

Results for Cc1cc(C)cc(C(=O)Nc2ccc(N3CCN(S(C)(=O)=O)CC3)cc2)c1 ?
NF-kB expr up: 1.1; APP 5'UTR act: -4; STAT1 inh: 0; STAT1 act: 98; STAT3 inh: 11; STAT3 act: 93

How did Cc1ccc2sc(NC(=O)CSc3nc(C)cc(C)c3C#N)nc2c1 do in these assays?
NF-kB expr up: 6.5*; APP 5'UTR act: 94; STAT1 inh: 8; STAT1 act: 92; STAT3 inh: 33; STAT3 act: 76

How did COC(=O)C1=C(C)N(CCc2c[nH]c3ccccc23)C(=O)/C1=C\N(C)C do in these assays?
NF-kB expr up: 0.63; APP 5'UTR act: 15; STAT1 inh: -3; STAT1 act: 101; STAT3 inh: 13; STAT3 act: 98

Results for Cc1[nH]c2c(C)cccc2c1CC(=O)O ?
NF-kB expr up: 1.1; APP 5'UTR act: -12; STAT1 inh: 0; STAT1 act: 98; STAT3 inh: 5; STAT3 act: 103

Results for Cc1cc(C(=O)COC(=O)c2ccc(O)cc2)c(C)n1Cc1ccco1 ?
NF-kB expr up: 4.4*; APP 5'UTR act: 164*; STAT1 inh: -49; STAT1 act: 149*; STAT3 inh: -12; STAT3 act: 108

Results for CC1CC(C)CN(c2ncnc3c2cnn3-c2ccc(Cl)cc2)C1 (stereo not drawn) ?
NF-kB expr up: 0.87; APP 5'UTR act: 233*; STAT1 inh: -18; STAT1 act: 118; STAT3 inh: -1; STAT3 act: 101

What do the screens show for `C=CCOc1c(CNc2cccc(C(=O)O)c2)cccc1OCC`?
NF-kB expr up: 1.6; APP 5'UTR act: 11; STAT1 inh: -13; STAT1 act: 112; STAT3 inh: 10; STAT3 act: 101

Results for N#C/C(=C\c1ccc(N2CCCCC2)o1)C(=O)Nc1cccc(Br)c1 ?
NF-kB expr up: 1.1; APP 5'UTR act: 170*; STAT1 inh: -67; STAT1 act: 160*; STAT3 inh: -12; STAT3 act: 111

Results for Cc1cccc(NC(=S)c2nc3ccccc3s2)c1 ?
NF-kB expr up: 3.9*; APP 5'UTR act: 205*; STAT1 inh: -48; STAT1 act: 143*; STAT3 inh: -31; STAT3 act: 134*

How did COc1ccccc1-c1nnc(SCC(=O)N2CCC(C)CC2)o1 do in these assays?
NF-kB expr up: 1.1; APP 5'UTR act: 33; STAT1 inh: -1; STAT1 act: 101; STAT3 inh: -18; STAT3 act: 117

What do the screens show for `Cc1cc(C)n2nc(C(=O)NC3CCCc4ccccc43)nc2n1` (stereo not drawn)?
NF-kB expr up: 1.1; APP 5'UTR act: 31; STAT1 inh: -5; STAT1 act: 104; STAT3 inh: -7; STAT3 act: 107

What do the screens show for `O=C(COc1ccc(CO)cc1Cl)Nc1ccc(F)cc1`?
NF-kB expr up: 7.7*; STAT1 inh: -39; STAT1 act: 136*; STAT3 inh: 32; STAT3 act: 78

How did CC(=C/c1ccc(C(C)C)cc1)/C=N/NC(=O)CSc1ccccn1 do in these assays?
NF-kB expr up: 0.84; APP 5'UTR act: 51; STAT1 inh: -55; STAT1 act: 149*; STAT3 inh: -40; STAT3 act: 134*

How did COc1ccccc1NC(=O)Cn1c2ccccc2c2nc3n(c(=O)c21)CCS3 do in these assays?
NF-kB expr up: 0.98; APP 5'UTR act: 15; STAT1 inh: 13; STAT1 act: 87; STAT3 inh: 9; STAT3 act: 101

What do the screens show for `C=CCOC(=O)Nc1snnc1C`?
NF-kB expr up: 1; APP 5'UTR act: 5; STAT1 inh: 14; STAT1 act: 88; STAT3 inh: 9; STAT3 act: 94

What do the screens show for `Cc1ccc(C(=O)CSc2nnc3ccccn23)c(C)c1`?
NF-kB expr up: 4.1*; APP 5'UTR act: 167*; STAT1 inh: -24; STAT1 act: 119; STAT3 inh: 13; STAT3 act: 93

What do the screens show for `Cc1nonc1C(=O)N/N=C/c1ccccc1`?
NF-kB expr up: 1.1; APP 5'UTR act: 20; STAT1 inh: -34; STAT1 act: 132*; STAT3 inh: -12; STAT3 act: 110

Results for CC(=O)c1ccc(S(=O)(=O)N(Cc2cc3cc4c(cc3[nH]c2=O)OCCO4)CC2CCCO2)cc1 (stereo not drawn) ?
NF-kB expr up: 1.6; APP 5'UTR act: 26; STAT1 inh: -32; STAT1 act: 129*; STAT3 inh: -5; STAT3 act: 109

How did N/C(=N\OC(=O)c1cccc([N+](=O)[O-])c1)c1ccccn1 do in these assays?
NF-kB expr up: 2.3; APP 5'UTR act: 77; STAT1 inh: -35; STAT1 act: 133*; STAT3 inh: 16; STAT3 act: 91

What do the screens show for `O=C(NC(=S)Nc1cc(-c2nc3ccccc3[nH]2)ccc1Cl)c1ccc2c(c1)OCO2`?
NF-kB expr up: 2.2; APP 5'UTR act: -7; STAT1 inh: -49; STAT1 act: 144*; STAT3 inh: -9; STAT3 act: 113

How did COC(=O)c1ccc(Cn2cnc3c(cnn3-c3ccc(F)cc3)c2=O)o1 do in these assays?
NF-kB expr up: 0.99; APP 5'UTR act: -1; STAT1 inh: 1; STAT1 act: 99; STAT3 inh: 4; STAT3 act: 102

How did CN(C)c1ccc(NC(=O)c2ccc(Cn3cc([N+](=O)[O-])cn3)cc2)cc1 do in these assays?
NF-kB expr up: 1.5; APP 5'UTR act: 53; STAT1 inh: -29; STAT1 act: 125; STAT3 inh: -6; STAT3 act: 108

Compound activity from PubChem.
